Consider 31 molecules from ChEMBL document CHEMBL1154648, “1,3-Dipolar cycloaddition of C-aryl-N-phenylnitrones to (R)-1-(1-phenylethyl)-3-[(E)-arylmethylidene]tetrahydro-4(1H)-pyridinones: synthesis and antimycobacterial evaluation of enantiomerically pure spiroisoxazolidines” (2010).

As usually defined, the MIC is the least concentration at which growth counts as inhibited.

≈ marks a conversion by molar mass, not a printed value.

Assay [1] deals with Mycobacterium tuberculosis. Put plainly: Antitubercular activity against Mycobacterium tuberculosis H37Rv after 28 days by agar dilution method. The following applies: 672 h. In kind it is functional. The procedure, abridged:
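Tenfold serial dilutions were incorporated into Middlebrook 7H11 agar with OADC. The H37Rv inoculum came from fresh 7H11/OADC slants, set to 1 mg/mL wet weight in 0.05% Tween 80 saline and diluted 10^-2 (about 10^7 cfu/mL). 5 µL was spotted per tube and incubated at 37 °C, read at 28 days. MIC was the lowest concentration giving complete growth inhibition, tested in triplicate.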
(In general: In agar dilution, organisms are placed on agar that contains the substance at set levels.)

The subject of assay [2] is Mycobacterium tuberculosis. The assay can be described thus: Ratio of MIC for drug to MIC for ethambutol against Mycobacterium tuberculosis H37Rv after 28 days by agar dilution method. The assay is classed as functional.

As to `Cc1ccc([C@@H]2C(c3ccc(Cl)cc3)=NO[C@]23CN([C@H](C)c2ccccc2)CCC3=O)cc1`, the lowest concentration to inhibit growth in assay [1] (MIC) was 6.82 µM (≈ 3.13 µg/mL). `C[C@H](c1ccccc1)N1CCC(=O)[C@]2(C1)ON=C(c1ccc(Cl)cc1)[C@H]2c1cccc2ccccc12`: in assay [1], inhibition of growth (MIC) required 25.2 µM (≈ 12.5 µg/mL). This MIC lies about 3.7-fold higher than the previous one. The same measure, in the same setting: under `C[C@H](c1ccccc1)N1CCC(=O)[C@]2(C1)ON=C(c1ccc(Cl)cc1)[C@H]2c1ccc(Cl)cc1` stands 3.25 µM (≈ 1.56 µg/mL); under `C[C@H](c1ccccc1)N1CCC(=O)[C@@]2(C1)ON(c1ccccc1)[C@H](c1ccccc1)[C@@H]2c1ccccc1Cl`, 5.98 µM (≈ 3.13 µg/mL); under `C[C@H](c1ccccc1)N1CCC(=O)[C@@]2(C1)[C@@H](c1ccccc1)ON(c1ccccc1)[C@@H]2c1ccccc1`, 25.6 µM (≈ 12.5 µg/mL). On the same count and under the same terms, the same measure for `C[C@H](c1ccccc1)N1CCC(=O)[C@]2(C1)ON(c1ccccc1)[C@@H](c1ccccc1)[C@H]2c1cccs1`: 6.33 µM (≈ 3.13 µg/mL). Same read-out and setting: under `C[C@H](c1ccccc1)N1CCC(=O)[C@@]2(C1)ON=C(c1ccc(Cl)cc1)[C@H]2c1ccccc1` stands 14.1 µM (≈ 6.25 µg/mL). As to `C[C@H](c1ccccc1)N1CCC(=O)[C@]2(C1)ON=C(c1ccccc1)[C@H]2c1cccc2ccccc12`, the MIC in assay [1] came out at 27.1 µM (≈ 12.5 µg/mL). On to `Cc1ccc([C@H]2[C@@H](c3ccc(Cl)cc3)[C@@]3(CN([C@H](C)c4ccccc4)CCC3=O)ON2c2ccccc2)cc1`, for which, in assay [1], the MIC worked out at 11.6 µM (≈ 6.25 µg/mL).

As for `Cc1ccc([C@@H]2[C@H](c3ccccc3)N(c3ccccc3)O[C@]23CN([C@H](C)c2ccccc2)CCC3=O)cc1`, the MIC in assay [1] is 12.4 µM (≈ 6.25 µg/mL). On the same count and under the same terms, the same measure for `C[C@H](c1ccccc1)N1CCC(=O)[C@]2(C1)ON(c1ccccc1)[C@@H](c1ccccc1)[C@H]2c1ccccc1`: 25.6 µM (≈ 12.5 µg/mL); for `C[C@H](c1ccccc1)N1CCC(=O)[C@]2(C1)ON=C(c1ccccc1)[C@H]2c1ccccc1Cl`: 7.03 µM (≈ 3.13 µg/mL); for `Cc1ccc([C@@H]2[C@H](c3ccc(Cl)cc3)[C@]3(CN([C@H](C)c4ccccc4)CCC3=O)ON2c2ccccc2)cc1`: 23.3 µM (≈ 12.5 µg/mL). On the same count and under the same terms, the same measure for `Cc1ccc([C@@H]2C(c3ccccc3)=NO[C@]23CN([C@H](C)c2ccccc2)CCC3=O)cc1`: 14.7 µM (≈ 6.25 µg/mL). With `Cc1ccc([C@@H]2[C@H](c3ccc(C)cc3)[C@]3(CN([C@H](C)c4ccccc4)CCC3=O)ON2c2ccccc2)cc1`, in assay [1], inhibition of growth (MIC) required 3.02 µM (≈ 1.56 µg/mL). For the same molecule, the Ratio in assay [2] is recorded as 2.5. The molecule `C[C@H](c1ccccc1)N1CCC(=O)[C@]2(C1)ON=C(c1ccccc1)[C@H]2c1ccc(Cl)cc1` registered an MIC in assay [1] of 14.1 µM (≈ 6.25 µg/mL). Still for that read-out and setting: the same measure for `Cc1ccc([C@H]2[C@@H](c3cccs3)[C@@]3(CN([C@H](C)c4ccccc4)CCC3=O)ON2c2ccccc2)cc1`: 24.6 µM (≈ 12.5 µg/mL); for `Cc1ccc([C@H]2[C@@H](c3ccccc3Cl)[C@@]3(CN([C@H](C)c4ccccc4)CCC3=O)ON2c2ccccc2)cc1`: 11.6 µM (≈ 6.25 µg/mL); for `C[C@H](c1ccccc1)N1CCC(=O)[C@]2(C1)ON(c1ccccc1)[C@@H](c1ccccc1)[C@H]2c1ccccc1Cl`: 23.9 µM (≈ 12.5 µg/mL). The same measure, in the same setting: the same measure for `Cc1ccc([C@@H]2[C@H](c3ccccc3Cl)[C@]3(CN([C@H](C)c4ccccc4)CCC3=O)ON2c2ccccc2)cc1`: 11.6 µM (≈ 6.25 µg/mL); for `C[C@H](c1ccccc1)N1CCC(=O)[C@@]2(C1)ON(c1ccccc1)[C@H](c1ccccc1)[C@@H]2c1ccccc1`: 25.6 µM (≈ 12.5 µg/mL); for `Cc1ccc([C@H]2[C@@H](c3ccccc3)N(c3ccccc3)O[C@@]23CN([C@H](C)c2ccccc2)CCC3=O)cc1`: 24.9 µM (≈ 12.5 µg/mL). Same read-out and setting: under `C[C@H](c1ccccc1)N1CCC(=O)[C@]2(C1)ON=C(c1ccc(Cl)cc1)[C@H]2c1ccccc1Cl` stands 3.25 µM (≈ 1.56 µg/mL). In turn, `Cc1ccc([C@@H]2[C@H](c3ccccc3)[C@]3(CN([C@H](C)c4ccccc4)CCC3=O)ON2c2ccccc2)cc1` yielded a minimal inhibitory concentration (MIC) in assay [1] of 49.7 µM (≈ 25 µg/mL). On the same count and under the same terms, the same measure for `Cc1ccc([C@H]2N(c3ccccc3)O[C@H](c3ccccc3)[C@@]23CN([C@H](C)c2ccccc2)CCC3=O)cc1`: 24.9 µM (≈ 12.5 µg/mL); for `Cc1ccc([C@@H]2[C@H](c3ccc(C)cc3)N(c3ccccc3)O[C@]23CN([C@H](C)c2ccccc2)CCC3=O)cc1`: 6.06 µM (≈ 3.13 µg/mL); for `C[C@H](c1ccccc1)N1CCC(=O)[C@]2(C1)ON=C(c1ccccc1)[C@H]2c1ccccc1`: 60.9 µM (≈ 25 µg/mL). The same measure, in the same setting: under `Cc1ccc([C@H]2[C@@H](c3ccccc3)[C@@]3(CN([C@H](C)c4ccccc4)CCC3=O)ON2c2ccccc2)cc1` stands 49.7 µM (≈ 25 µg/mL); under `CC[C@@H](CO)NCCN[C@@H](CC)CO` [ETHAMBUTOL], 7.64 µM (≈ 1.56 µg/mL); under `NNC(=O)c1ccncc1` [ISONIAZID], 0.36 µM (≈ 0.0494 µg/mL).

In turn, `CO[C@H]1/C=C/O[C@@]2(C)Oc3c(C)c(O)c4c(O)c(c(/C=N/N5CCN(C)CC5)c(O)c4c3C2=O)NC(=O)/C(C)=C\C=C\[C@H](C)[C@H](O)[C@@H](C)[C@@H](O)[C@@H](C)[C@H](OC(C)=O)[C@@H]1C` [RIFAMPIN] displayed a minimum inhibitory concentration (MIC) in assay [1] of 0.12 µM (≈ 0.0988 µg/mL).
